Data from ChEMBL document CHEMBL4428120, “In silico and in vitro methods to identify ebola virus VP35-dsRNA inhibitors” (Bioorg Med Chem, 2016).
The source made the active and inactive calls. No cut-off for these calls is given here.

Tests used:
[1] = (§1) Inhibition of fluorescent dsRNA probe binding to N-terminal His-tagged recombinant Ebola virus VP35 interferon inhibitory domain pre-incubated for 5 mins before dsRNA addition and measured after 5 mins by ethidium bromide displacement based EMSA method relative to control; design: species or system Ebolavirus
Method in brief: (§2)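 EMSA: Ni-NTA-purified recombinant VP35 IID was 400 nM before probe addition, in Tris-HCl pH 7.5/NaCl/10% glycerol buffer. Compound was diluted twofold serially from 200 μM and incubated 5 min. An equal volume of 60 nM Cy5.5-dsRNA probe was added, then 5 min at room temperature and then on ice. Agarose gel, infrared scan; IC50 taken from the dose-response.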

RNA = test: Binding affinity to RNA (unknown origin) assessed as inhibition of fluorescent dsRNA probe binding to DNA at 200 uM at 200 uM pre-incubated for 5 mins before dsRNA addition and measured after 5 mins by ethidium bromide displacement based EMSA method relative to control; type: nucleic-acid assay
Ebolavirus [2] = test: (§3) Inhibition of fluorescent dsRNA probe binding to N-terminal His-tagged recombinant Ebola virus VP35 interferon inhibitory domain at 200 uM pre-incubated for 5 mins before dsRNA addition and measured after 5 mins by ethidium bromide displacement based EMSA method relative to control
Method in brief: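 Recombinant VP35 IID was expressed in E. coli BL-21 and purified on Ni-NTA. It was 400 nM before probe addition, in 10 mM Tris-HCl pH 7.5, 10 mM NaCl, 10% glycerol, with 200 μM compound for 5 min. An equal volume of 60 nM Cy5.5-labelled 10-bp dsRNA was added, then 5 min at room temperature and then on ice. Run on 1% agarose in chilled TAE; infrared scan.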

Ebolavirus [3] = test: as §3, with “domain assessed as normalized intensity for DNA binding” for “domain”; design: scale not given: the % may be the effect or the level left
DNA = test: Binding affinity to DNA (unknown origin) assessed as inhibition of fluorescent dsRNA probe binding to DNA at 200 uM at 200 uM pre-incubated for 5 mins before dsRNA addition and measured after 5 mins by ethidium bromide displacement based EMSA method relative to control; type: nucleic-acid assay
Ebolavirus [4] = test: as §1; method in brief: as §2

Compound | IC50 [1] [µM] | Activity (RNA) | inhibition (Ebolavirus [2]) | Activity (Ebolavirus [3]) [%] | Activity (DNA) | inhibition (Ebolavirus [4])
NC(=O)NC(NC(=O)NC(NC(N)=O)c1ccco1)c1ccco1 (stereo not drawn) | 4 | inactive | > 50% | 98.1 to 116 | inactive | 
CN1CCN(CCSC(=O)C(Cl)(c2ccccc2)C2CCCC2)CC1 (stereo not drawn) |  | inactive | > 50% | 72.3 to 91.8 | inactive | 
Nc1nnc2nc(CC(=O)c3cccc([N+](=O)[O-])c3)c(CC(=O)c3cccc([N+](=O)[O-])c3)nn12 |  | inactive |  | 60.7 to 88.8 | inactive | 
CNCc1ccco1 |  | inactive | inactive | 110 to 117 | inactive | 
CCOC(=O)NC(NC(=O)OCC)c1ccc(C(NC(=O)OCC)NC(=O)OCC)cc1 |  | inactive | > 50% | 79.6 to 108 | inactive | 
CCC(=O)NNC(/C=C/c1cccc(O)c1)=C1/S/C(=N\c2ccc(C)cc2[N+](=O)[O-])N=C1C |  | inactive |  | 73.8 to 92.7 | inactive | 
O=C(OCCCCOC(=O)N1C(=O)c2ccccc2C1=O)N1C(=O)c2ccccc2C1=O |  | Active | > 50% | 46.8 to 78.5 | Active | 
c1coc(CNCNCc2ccco2)c1 |  | inactive | inactive | 45 to 98.4 | inactive | 
CCOc1ccccc1C(SCC(=O)O)SCC(=O)O |  | inactive | > 50% | 92 to 107 | inactive | 
Cc1nc(-n2nc(-c3ccccc3)cc2-c2ccccc2)sc1C(=O)/C=C/c1ccc([N+](=O)[O-])cc1 |  | inactive |  | 76.3 | inactive | 
COC1=C/C(=C/C=C(\NNC(=S)NN)c2sc(NNC(C)=O)nc2C)C=CC1=O | 20 | inactive |  | 81.5 | inactive | Dose-dependent effect
